Here are results for eight molecules from publication PMC3155308 (The EMBO Journal, 2011).

Where no end group is shown, it is not given here.

The test system of assay [1] is myosin-X MyTH4–FERM cassette. The assay is described as follows: Pull-down with GST-fused C-terminal tail peptides of α- and β-tubulins. It is filed as binding, human. The following applies: 20 mM Tris–HCl (pH 8.0), 50 mM NaCl, 1 mM DTT, 4°C, 30 min. In a few lines:
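Purified MyTH4–FERM cassette was mixed with GST-fused α1A-tubulin (399–451) or β2B-tubulin (390–445) tail peptide in 20 mM Tris–HCl pH 8.0, 50 mM NaCl, 1 mM DTT at 4°C for 30 min. Glutathione-Sepharose was then added for 10 min at 4°C, with five washes. Elution used 20 mM glutathione in 50 mM Tris–HCl pH 8.0 with 150 mM NaCl, then SDS–PAGE.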

The test system of another assay is DCC P3 peptide. The assay is described as follows: Pull-down of wild-type and mutated MyTH4–FERM cassettes with GST-DCC P3 peptide. Type of assay: binding, human. The following applies: SDS–PAGE. In a few lines: (§1)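 Human myosin-X MyTH4–FERM cassette (wild type or site-directed mutants) was expressed in E. coli BL21Star(DE3) at 20°C with 0.1 mM IPTG. It was Ni-NTA purified, then His-tag cleaved with HRV3C, then run over cation exchange and gel filtration. GST bait was human DCC 1390–1447 or β2B-tubulin 390–445. Cassette and bait were mixed with glutathione-Sepharose at 4°C, washed, and eluates resolved by SDS–PAGE.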

Assay [2] relates to C-terminal acidic tail peptide of β2B-tubulin. The assay is described as follows: Pull-down of wild-type and mutated MyTH4–FERM cassettes with GST-tubulin tail. Type of assay: binding. The following applies: SDS–PAGE. In a few lines:
as §1

Assay [3] concerns the target T1, myosin-X MyTH4–FERM cassette K1647D/K1650D (human, UniProt Q9HD67 1486-2058, Δ20 deletion (residues 1872–1891) | K1647D | K1650D).
T1 sequence (looked up): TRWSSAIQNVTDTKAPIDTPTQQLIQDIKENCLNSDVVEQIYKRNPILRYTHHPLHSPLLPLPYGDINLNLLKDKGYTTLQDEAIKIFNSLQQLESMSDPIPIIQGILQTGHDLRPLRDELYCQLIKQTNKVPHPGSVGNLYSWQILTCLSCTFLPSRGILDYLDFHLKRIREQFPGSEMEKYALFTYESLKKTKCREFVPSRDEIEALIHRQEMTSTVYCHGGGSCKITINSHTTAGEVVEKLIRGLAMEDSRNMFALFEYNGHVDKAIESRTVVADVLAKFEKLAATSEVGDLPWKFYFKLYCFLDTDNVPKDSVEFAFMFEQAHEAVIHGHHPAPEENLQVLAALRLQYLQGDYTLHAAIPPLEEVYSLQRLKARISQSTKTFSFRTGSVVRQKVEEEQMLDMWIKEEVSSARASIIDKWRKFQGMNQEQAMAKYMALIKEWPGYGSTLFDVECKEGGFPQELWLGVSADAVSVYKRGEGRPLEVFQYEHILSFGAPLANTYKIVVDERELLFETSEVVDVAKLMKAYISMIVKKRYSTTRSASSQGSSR
The assay is described as follows: pull-down.

In assay [4] the target is T2, myosin-X MyTH4–FERM cassette F2002K (human, UniProt Q9HD67 1486-2058, Δ20 deletion (residues 1872–1891) | F2002K).
T2 sequence (looked up): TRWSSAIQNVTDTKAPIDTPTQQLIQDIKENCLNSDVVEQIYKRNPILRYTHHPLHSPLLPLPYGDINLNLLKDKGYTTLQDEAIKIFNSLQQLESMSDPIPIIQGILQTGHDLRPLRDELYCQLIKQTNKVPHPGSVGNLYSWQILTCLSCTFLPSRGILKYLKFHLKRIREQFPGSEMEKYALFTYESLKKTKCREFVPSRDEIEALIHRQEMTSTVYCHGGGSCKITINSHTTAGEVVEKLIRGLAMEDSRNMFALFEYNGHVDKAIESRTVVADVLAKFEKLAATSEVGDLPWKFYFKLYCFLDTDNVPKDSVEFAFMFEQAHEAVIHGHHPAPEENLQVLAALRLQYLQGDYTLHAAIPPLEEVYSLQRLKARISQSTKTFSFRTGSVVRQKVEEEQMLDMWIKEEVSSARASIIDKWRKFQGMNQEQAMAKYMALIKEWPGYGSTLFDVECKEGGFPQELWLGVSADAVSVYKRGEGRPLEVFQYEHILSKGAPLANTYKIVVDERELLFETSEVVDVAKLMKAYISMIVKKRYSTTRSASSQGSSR
The assay is described as follows: pull-down.

The subject of the next assay is DCC. The assay is described as follows: Co-immunoprecipitation of DCC with myc-tagged myosin-X MyTH4–FERM. The following applies: HEK293T cells, anti-myc antibody, immunoblot. Type of assay: cell-based. (In western blotting, separated proteins are transferred to a membrane and probed.)

On to “α-tubulin C-terminal acidic tail peptide: GST-fused C-terminal tail peptide of α1A-tubulin (399–451)”, for which the “binding of tubulin C-terminal acidic tail peptides” value in assay [1] was “binds”.
For “β-tubulin C-terminal acidic tail peptide: GST-fused C-terminal acidic tail peptide of β2B-tubulin (390–445) ({GST}-RRKAFLHWYTGEGMDEMEFTEAESNMNDLVSEYQQYQDATADEQGEFEEEEGEDEA; not fully specified)”, the “binding of tubulin C-terminal acidic tail peptides” value in assay [1] is on record as “binds”.

B1: Myo-X (K1647D/K1650D) (protein)
chain: TRWSSAIQNVTDTKAPIDTPTQQLIQDIKENCLNSDVVEQIYKRNPILRYTHHPLHSPLLPLPYGDINLNLLKDKGYTTLQDEAIKIFNSLQQLESMSDPIPIIQGILQTGHDLRPLRDELYCQLIKQTNKVPHPGSVGNLYSWQILTCLSCTFLPSRGILDYLDFHLKRIREQFPGSEMEKYALFTYESLKKTKCREFVPSRDEIEALIHRQEMTSTVYCHGGGSCKITINSHTTAGEVVEKLIRGLAMEDSRNMFALFEYNGHVDKAIESRTVVADVLAKFEKLAATSEVGDLPWKFYFKLYCFLDTDNVPKDSVEFAFMFEQAHEAVIHGHHPAPEENLQVLAALRLQYLQGDYTLHAAIPPLEEVYSLQRLKARISQSTKTFSFRTGSVVRQKVEEEQMLDMWIKEEVSSARASIIDKWRKFQGMNQEQAMAKYMALIKEWPGYGSTLFDVECKEGGFPQELWLGVSADAVSVYKRGEGRPLEVFQYEHILSFGAPLANTYKIVVDERELLFETSEVVDVAKLMKAYISMIVKKRYSTTRSASSQGSSR
modifications: left off: His6, N-terminal, cleaved
As for B1, the “binding to DCC P3 peptide” value is recorded as “only weakly affected binding” in the assay on DCC P3 peptide and “only a slight reduction in DCC binding” in the assay with DCC P3 peptide (listed as K1647D/K1650D). Further, the “binding to β2B-tubulin C-terminal tail peptide” value in assay [2] is reported as “abolished binding”.

B2: Myo-X (F2002K) (protein)
chain: TRWSSAIQNVTDTKAPIDTPTQQLIQDIKENCLNSDVVEQIYKRNPILRYTHHPLHSPLLPLPYGDINLNLLKDKGYTTLQDEAIKIFNSLQQLESMSDPIPIIQGILQTGHDLRPLRDELYCQLIKQTNKVPHPGSVGNLYSWQILTCLSCTFLPSRGILKYLKFHLKRIREQFPGSEMEKYALFTYESLKKTKCREFVPSRDEIEALIHRQEMTSTVYCHGGGSCKITINSHTTAGEVVEKLIRGLAMEDSRNMFALFEYNGHVDKAIESRTVVADVLAKFEKLAATSEVGDLPWKFYFKLYCFLDTDNVPKDSVEFAFMFEQAHEAVIHGHHPAPEENLQVLAALRLQYLQGDYTLHAAIPPLEEVYSLQRLKARISQSTKTFSFRTGSVVRQKVEEEQMLDMWIKEEVSSARASIIDKWRKFQGMNQEQAMAKYMALIKEWPGYGSTLFDVECKEGGFPQELWLGVSADAVSVYKRGEGRPLEVFQYEHILSKGAPLANTYKIVVDERELLFETSEVVDVAKLMKAYISMIVKKRYSTTRSASSQGSSR
modifications: left off: His6, N-terminal, cleaved
Regarding B2, the “binding to DCC P3 peptide” value in the assay on DCC P3 peptide is reported as “abolished the binding”; in the assay with DCC P3 peptide (listed as F2002K), “abolished DCC binding”. Moreover, the “binding to β2B-tubulin C-terminal tail peptide” value in assay [2] is recorded as “no effect on tubulin tail binding”; in assay [2] (listed as F2002K) it was “no effect on binding to the tubulin tail”.

B3: GST-fused DCC P3 peptide (residues 1390–1447) (peptide, UniProt P43146 1390-1447, looked up)
chain: ARSPLLPVSVPTAPEVSEESHKPTEDSANVYEQDDLSEQMASLEGLMKQLNAITGSAF
In the case of B3, in assay [3], the binding result is “binds”.

B4: GST-fused β2B-tubulin C-terminal acidic tail peptide (390–445) (peptide, UniProt Q9BVA1 390-445, looked up)
chain: RRKAFLHWYTGEGMDEMEFTEAESNMNDLVSEYQQYQDATADEQGEFEEEEGEDEA
modifications: also: GST-fused (side not given here)
Consider B4, for which, in assay [4], the binding result is “binds”.

B5: myc–MyTH4–FERM(ΔC): residues 1486–1954, lacks subdomain C of the FERM domain (protein)
chain: TRWSSAIQNVTDTKAPIDTPTQQLIQDIKENCLNSDVVEQIYKRNPILRYTHHPLHSPLLPLPYGDINLNLLKDKGYTTLQDEAIKIFNSLQQLESMSDPIPIIQGILQTGHDLRPLRDELYCQLIKQTNKVPHPGSVGNLYSWQILTCLSCTFLPSRGILKYLKFHLKRIREQFPGSEMEKYALFTYESLKKTKCREFVPSRDEIEALIHRQEMTSTVYCHGGGSCKITINSHTTAGEVVEKLIRGLAMEDSRNMFALFEYNGHVDKAIESRTVVADVLAKFEKLAATSEVGDLPWKFYFKLYCFLDTDNVPKDSVEFAFMFEQAHEAVIHGHHPAPEENLQVLAALRLQYLQGDYTLHAAIPPLEEVYSLQRLKARISQSTKTFTPCERLEKRRTSFLEGTLRRSFRTGSVVRQKVEEEQMLDMWIKEEVSSARASIIDKWRKFQGMNQEQAMAKYMALIKEWPGYG
modifications: left off: myc, end not stated, kept
Turning to B5, the “co-immunoprecipitation of DCC” value with DCC is listed as “no interaction”.

B6: myc-tagged myosin-X MyTH4–FERM cassette: myc-tagged full-length MyTH4–FERM cassette (residues 1486–2058) (protein)
chain: TRWSSAIQNVTDTKAPIDTPTQQLIQDIKENCLNSDVVEQIYKRNPILRYTHHPLHSPLLPLPYGDINLNLLKDKGYTTLQDEAIKIFNSLQQLESMSDPIPIIQGILQTGHDLRPLRDELYCQLIKQTNKVPHPGSVGNLYSWQILTCLSCTFLPSRGILKYLKFHLKRIREQFPGSEMEKYALFTYESLKKTKCREFVPSRDEIEALIHRQEMTSTVYCHGGGSCKITINSHTTAGEVVEKLIRGLAMEDSRNMFALFEYNGHVDKAIESRTVVADVLAKFEKLAATSEVGDLPWKFYFKLYCFLDTDNVPKDSVEFAFMFEQAHEAVIHGHHPAPEENLQVLAALRLQYLQGDYTLHAAIPPLEEVYSLQRLKARISQSTKTFTPCERLEKRRTSFLEGTLRRSFRTGSVVRQKVEEEQMLDMWIKEEVSSARASIIDKWRKFQGMNQEQAMAKYMALIKEWPGYGSTLFDVECKEGGFPQELWLGVSADAVSVYKRGEGRPLEVFQYEHILSFGAPLANTYKIVVDERELLFETSEVVDVAKLMKAYISMIVKKRYSTTRSASSQGSSR
modifications: left off: myc, end not stated, kept
For the molecule B6, in the assay with DCC, the “co-immunoprecipitation of DCC” value is listed as “co-immunoprecipitation of DCC”.
